Source: PubChem
ARFGAP1 inh: inhibitors of rat ARFGAP1; 360,000 compounds, 0.26% hits; AID 651572; Arfgap1-stimulated ARF1 GTP hydrolysis, GDP FP detection; inhibition, % at 16.5 µM; Q62848;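 active = inhibition above a per-plate limit, mean inhibition of low control wells plus 3 SD, cut at about 25% in these data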;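 also: 0% = DMSO wells with enzyme and 100% = wells lacking Arfgap1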
Target sequence (Q62848 1-136 limits assumed): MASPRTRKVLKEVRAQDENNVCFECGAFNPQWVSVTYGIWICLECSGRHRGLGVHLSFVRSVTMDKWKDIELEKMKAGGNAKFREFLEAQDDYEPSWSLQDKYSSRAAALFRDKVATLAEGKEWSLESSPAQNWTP
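Assay system: purified rat His6-Arfgap1 residues 1-136 (GAP domain); Reagent: human Δ17 ARF1 bound to GTP; Dosing: 16.5 µM single point, 1.26% DMSO; Times: GTP hydrolysis reaction 2 h at 25 °C; Signal: FP, GDP Alexa 633 tracer displaced from anti-GDP antibody, 620/688 nm; Measure: % inhibition from polarization.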
ASAP1 GAP inh: inhibitors of human ASAP1 ArfGAP activity; Q9ULH1; ASAP1-stimulated ARF1 GTP hydrolysis, GDP FP detection; inhibition, % at 16.5 µM; 360,000 compounds, 0.19% hits; AID 624377; in the data active = inhibition above about 25%;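 also: 0% = vehicle with enzyme and substrate and 100% = no enzyme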
Target sequence (Q9ULH1 325-724 limits assumed): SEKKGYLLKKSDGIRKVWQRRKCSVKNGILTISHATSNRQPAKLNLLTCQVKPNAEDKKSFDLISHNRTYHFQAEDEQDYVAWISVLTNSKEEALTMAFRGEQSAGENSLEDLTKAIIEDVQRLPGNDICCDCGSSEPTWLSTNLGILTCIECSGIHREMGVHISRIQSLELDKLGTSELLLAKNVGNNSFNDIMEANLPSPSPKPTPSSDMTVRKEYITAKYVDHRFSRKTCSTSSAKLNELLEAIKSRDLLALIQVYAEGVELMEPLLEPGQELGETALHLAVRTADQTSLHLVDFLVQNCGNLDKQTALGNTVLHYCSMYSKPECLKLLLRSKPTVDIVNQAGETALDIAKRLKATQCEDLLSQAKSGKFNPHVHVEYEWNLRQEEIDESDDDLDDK
MsrA inh: inhibits bovine methionine sulfoxide reductase A; AID 651718; 360,000 compounds, 0.75% hits; inhibition, % at 15.5 µM; purified bovine MsrA, absorbance read-out; in the data active = inhibition above about 4.5%;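 also: 0% = vehicle wells with enzyme and 100% = reference inhibitor wells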
bovine MsrA act: activates bovine MsrA enzyme; purified bovine MsrA, absorbance read-out; activation, % at 10.6 µM; 360,000 compounds, 0.3% hits; AID 602163; in the data active = activation above about 7.5%;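 also: 0% = vehicle and 100% = reference activator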
ASAP1 inh confirm: ASAP1 inhibition confirmed. inhibition, % at 16.5 µM. ASAP1-stimulated Arf1 GTPase, GDP fluorescence polarization. shares compounds with ASAP1 GAP inh. 620 compounds, 37% hits;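 active = mean inhibition over triplicates exceeds the hit threshold derived for the earlier primary screening run, cut at about 25% in these data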
Starred values were filed as active, the others as inactive; / = no result given. Rows were chosen to be rich in hits. Some 1.4% of all compounds tested hit in one or more screens of this group.

SMILES	ARFGAP1 inh	ASAP1 GAP inh	MsrA inh	bovine MsrA act	ASAP1 inh confirm
COc1cc([N+](=O)[O-])ccc1NC(=O)CN(C)C	1	1	2	-3	/
COc1ccc(NC(=O)C2=CC(c3ccc(C)cc3)=NS(=O)(=O)N2C)cc1OC	3	25*	2	-2	13
Cc1cccc(C(C)C)c1NC(=O)COC(=O)CCN1C(=O)C2CC=CCC2C1=O (configuration not stated)	6	-3	-1	-1	/
COc1ccc(-n2ncc3c(SCC(=O)OC(C)C)ncnc32)cc1	16	-4	-1	-2	/
FC(F)(F)c1ccc(/C=N/n2c(C3CCCCC3)n[nH]c2=S)cc1	10	4	1	0	/
COc1ccc(C(=O)Nc2cccc(-c3cc4ccccc4oc3=O)c2)cc1[N+](=O)[O-]	24	27*	1	-7	72*
Nc1n[nH]c(N)c1N=Nc1ccc(Cl)cc1Cl	6	29*	1	-5	16
COc1cc(/C=N\N=C2/SC(CC(=O)O)C(=O)N2c2ccc(O)cc2)ccc1O (configuration not stated)	2	-1	4	-7	/
CCCCNC(=O)NC(C(=O)OC)C12CC3CC(CC(C3)C1)C2 (configuration not stated)	13	30*	0	-1	-4
O=C(NCCc1csc(-c2ccccc2)n1)c1c(F)cccc1F	2	-2	1	-1	/
Cc1ccc(-n2cccc2/C=C2/C(=N)N3C(=NC2=O)SN=C3S(C)(=O)=O)cc1Cl	-5	-5	1	-6	/
COc1ccc(-c2nnc(-c3cccnc3)o2)cc1OC	1	-11	2	-1	/
Cc1ccc(-n2nc3c(c2NC(=O)c2ccco2)CS(=O)C3)cc1 (configuration not stated)	-8	25*	-1	-1	-2
COc1ccc(C2=Nc3ccccc3NC(=O)C2N(CCc2ccccc2)C(=O)c2cccs2)cc1 (configuration not stated)	7	27*	0	-4	-1
O=C(Nc1ccc2c(c1)OCCO2)C(c1ccncc1)n1c(=O)c(-c2cc3ccccc3[nH]2)nc2ccccc21 (configuration not stated)	8	33*	1	/	16
Cc1nc2nc[nH]n2c(=O)c1NS(C)(=O)=O	1	26*	-1	-11	4
C=CCn1cnnc1SCC(=O)NCC1COc2ccccc2O1 (configuration not stated)	3	31*	-1	-6	9
O=C(NCc1ccc2c(c1)OCO2)C(=O)NCC1OCCCN1S(=O)(=O)c1ccccc1 (configuration not stated)	-10	-7	1	1	/
O=C(Cn1c2ccccc2c(=O)c2ccccc21)N/N=C/c1cc([N+](=O)[O-])ccc1N1CCCCCC1	20	37*	1	-3	40*
COc1cccc(/C=C/c2nc(C#N)c(NCC(C)C)o2)c1	1	29*	2	-6	15
CCN1C=C(Cc2cccs2)C2=C(C1)C(c1cccs1)C(C#N)=C(N)O2 (configuration not stated)	-4	25*	3	-3	7
CN1CCN(C(=O)Nc2ccc3c(c2)N(C)C(=O)c2ccccc2S3)CC1	-8	9	0	-2	/
COC1=C(Br)C(=O)c2nc(C)ccc2C1=O	5	27*	2	0	4
Cn1c(=O)c([N+](=O)[O-])c(NCc2ccc3c(c2)OCO3)c2ccccc21	-2	-7	0	-4	/
O=C(Nc1ccc(NC(=S)NC(=O)c2ccco2)cc1)c1ccc(Br)cc1	10	58*	1	0	161*
SMILES	ARFGAP1 inh	ASAP1 GAP inh	MsrA inh	bovine MsrA act	ASAP1 inh confirm
CCNC(=O)C1CCCN(C(=O)c2cnc3ccccc3n2)CC1 (configuration not stated)	-2	-2	1	-3	/
O=c1[nH]c(/C=C/c2ccc(Br)cc2)nc2ccccc12	4	-11	-1	0	/
COc1ccc(N(C(=O)CCl)C(C(=O)NC2CCCCC2)c2cccnc2)cc1 (configuration not stated)	-8	70*	-1	-2	0
Cc1c(NC(=S)N/N=C/c2cccc(O)c2)c(=O)n(-c2ccccc2)n1C	9	8	3	-4	/
O=C(C[n+]1cccc(C(=O)Nc2ccccc2)c1)c1ccc(Cl)cc1	3	25*	0	-3	4
CN(Cc1cn(Cc2ccc(F)cc2)nn1)C1CN(Cc2cn(Cc3ccc(F)cc3)nn2)S(=O)(=O)C1 (configuration not stated)	10	-13	-2	-1	/
COc1ccc(/C=N/NC(=O)c2cc3c(ccc4ccccc43)o2)c(OC)c1	8	34*	0	-4	16
Cn1c(=O)cc(SCC(=O)N2CCCC2)c2ccccc21	2	35*	2	-2	3
CCCCOC(=O)Sc1nc2ccccc2o1	-1	25*	2	-1	-1
CCCc1cc(=O)oc2c(C)c(OCC(=O)NC3CC(C)(C)NC(C)(C)C3)ccc12	-10	27*	2	-2	4
Cc1nnc(-c2cccc(Br)c2)c2cn(-c3cccc(Br)c3)nc12	14	27*	-1	-1	20
CC(Oc1ccccc1)C(=O)N1CCN=C1SCc1ccc(F)cc1 (configuration not stated)	7	-4	-1	-3	/
COc1ccc(C(=O)c2c(C)c3cc(C)ccc3n2CC(O)CN2CCOCC2)cc1 (configuration not stated)	-8	26*	2	-12	1
COC(=O)c1cc(S(=O)(=O)NCc2ccc(Br)cc2)c[nH]1	0	-12	-1	-3	/
C[C@H](CO)N1C[C@H](C)[C@H](CN(C)C(=O)Nc2ccc(F)cc2)Oc2c(NC(=O)c3ccc(-c4nccs4)cc3)cccc2C1=O	6	31*	1	-6	10
COC(=O)CSc1n[nH]c(=S)s1	-6	-3	-1	6	/
COc1ccc(C2=NS(=O)(=O)N(C)C(C(=O)Nc3ccc(OC)c(OC)c3)=C2)cc1	20	14	3	-3	/
CC(Sc1ccsc1[N+](=O)[O-])C(=O)NCc1ccccc1 (configuration not stated)	8	25*	1	/	3
COc1ccc2oc(C(=O)OCC(=O)N3CCC(C)CC3)c(C)c2c1	15	27*	1	-5	15
CCOC(=O)c1nn(-c2ccc(F)cc2)c(=O)c2c(N)scc12	-8	9	2	-1	/
CN1CCN(c2ccc(S(=O)(=O)N3CCCCC3)cc2NC(=O)/C=C/c2ccc(OC(F)F)cc2)CC1	14	25*	0	-7	19
Cn1c(N)c(S(=O)(=O)NCc2ccccc2)c(=O)n(C)c1=O	0	6	0	-4	/
